The source made the active and inactive calls. The calls are words filed in the database; no cut-off is given here.
Legend:
Homo sapiens [1] = species on record: Homo sapiens; experiment: Selectivity index, ratio of inhibition of human mu opioid receptor to inhibition of human kappa opioid receptor
Homo sapiens [2] = species on record: Homo sapiens; experiment: Selectivity index, ratio of inhibition of human delta opioid receptor to inhibition of human kappa opioid receptor
[3] = target: T1, Kappa-type opioid receptor (Homo sapiens, UniProt P41145); experiment: Antagonist activity at human kappa opioid receptor expressed in CHO cells assessed as inhibition of U50488-induced […]GTPgammaS binding after 60 mins by scintillation counting; type: functional, cell-based
Summary of the method: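 κ antagonism: hKOR-CHO membranes incubated with compound plus 100 nM U50,488.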

[4] = target: T1, Kappa-type opioid receptor; experiment: Agonist activity at human kappa opioid receptor expressed in CHO cells assessed as stimulation of […]GTPgammaS binding after 60 mins by scintillation counting relative to control; type: functional, cell-based
Summary of the method: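 Membranes from CHO cells stably expressing human KOR (15 μg protein per tube) or MOR (7.5 μg protein per tube). Nonspecific binding with 10 μM GTPγS. Filtration, then scintillation counting. Triplicate, at least three experiments.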

[5] = target: T2, Delta-type opioid receptor (Homo sapiens, UniProt P41143); experiment: Displacement of [3H]-naltrindole from human delta opioid receptor expressed in CHO cells at 10 uM after 3 hrs by scintillation counting; type: cell-based
[6] = target: T1, Kappa-type opioid receptor; experiment: Agonist activity at human kappa opioid receptor expressed in CHO cells assessed as stimulation of […]GTPgammaS binding after 60 mins by scintillation counting; type: functional, cell-based
Mu-type opioid receptor [7] = target: T3, Mu-type opioid receptor (Homo sapiens, UniProt P35372); experiment: biochemical; type: cell-based, CHO
[8] = target: T1, Kappa-type opioid receptor; experiment: biochemical; type: cell-based, CHO
Homo sapiens [9] = species on record: Homo sapiens; experiment: Selectivity index, ratio of inhibition of human delta opioid receptor to inhibition of human mu opioid receptor
Homo sapiens [10] = species on record: Homo sapiens; experiment: Selectivity index, ratio of inhibition of human kappa opioid receptor to inhibition of human mu opioid receptor
[11] = Displacement of [3H]-naltrindole from human delta opioid receptor expressed in CHO cells after 3 hrs by scintillation counting
Mu-type opioid receptor [12] = target: T3, Mu-type opioid receptor; experiment: Agonist activity at human mu opioid receptor expressed in CHO cells assessed as stimulation of […]GTPgammaS binding after 60 mins by scintillation counting relative to control; type: functional, cell-based
Mu-type opioid receptor [13] = target: T3, Mu-type opioid receptor; experiment: Antagonist activity at human mu opioid receptor expressed in CHO cells assessed as inhibition of DAMGO-induced […]GTPgammaS binding after 60 mins by scintillation counting; type: functional, cell-based
[14] = target: T2, Delta-type opioid receptor; experiment: Displacement of [3H]-naltrindole from human delta opioid receptor expressed in CHO cells after 3 hrs by scintillation counting; type: cell-based
Summary of the method: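 CHO membranes expressing human KOR or DOR incubated with radioligand and 12 compound concentrations in 1 mL 50 mM Tris-HCl, pH 7.5, at 25 °C. […] Nonspecific binding with 10 μM naloxone. Three experiments in triplicate.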

Mu-type opioid receptor [15] = target: T3, Mu-type opioid receptor; experiment: Antagonist activity at human mu opioid receptor expressed in CHO cells assessed as inhibition of DAMGO-induced […]GTPgammaS binding after 60 mins by scintillation counting relative to control; type: functional, cell-based
Mu-type opioid receptor [16] = target: T3, Mu-type opioid receptor; experiment: Agonist activity at human mu opioid receptor expressed in CHO cells assessed as stimulation of […]GTPgammaS binding after 60 mins by scintillation counting; type: functional, cell-based
[17] = target: T1, Kappa-type opioid receptor; experiment: Displacement of [3H]-U69,593 from human kappa opioid receptor expressed in CHO cells at 10 uM after 60 mins by scintillation counting; type: cell-based

T3 sequence (P35372 whole entry): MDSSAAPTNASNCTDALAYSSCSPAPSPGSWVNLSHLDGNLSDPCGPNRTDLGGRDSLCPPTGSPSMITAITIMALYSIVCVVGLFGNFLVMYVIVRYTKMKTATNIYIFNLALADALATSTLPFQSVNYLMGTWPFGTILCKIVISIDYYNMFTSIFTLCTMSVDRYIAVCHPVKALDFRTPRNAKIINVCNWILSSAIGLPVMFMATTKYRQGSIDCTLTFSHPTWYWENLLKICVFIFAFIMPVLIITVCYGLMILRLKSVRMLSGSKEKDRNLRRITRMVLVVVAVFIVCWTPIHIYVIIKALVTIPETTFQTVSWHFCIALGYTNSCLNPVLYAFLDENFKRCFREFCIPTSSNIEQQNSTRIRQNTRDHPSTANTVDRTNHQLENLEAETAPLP
T2 sequence (P41143 whole entry): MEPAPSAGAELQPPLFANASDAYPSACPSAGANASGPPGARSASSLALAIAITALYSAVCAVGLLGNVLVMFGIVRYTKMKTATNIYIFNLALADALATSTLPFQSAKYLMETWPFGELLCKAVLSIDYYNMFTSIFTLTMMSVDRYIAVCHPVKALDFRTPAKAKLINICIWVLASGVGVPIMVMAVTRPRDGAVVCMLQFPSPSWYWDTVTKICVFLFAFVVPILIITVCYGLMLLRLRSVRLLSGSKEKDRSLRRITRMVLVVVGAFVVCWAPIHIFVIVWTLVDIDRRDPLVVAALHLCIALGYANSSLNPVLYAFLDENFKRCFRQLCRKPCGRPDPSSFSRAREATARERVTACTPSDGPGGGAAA
T1 sequence (P41145 whole entry): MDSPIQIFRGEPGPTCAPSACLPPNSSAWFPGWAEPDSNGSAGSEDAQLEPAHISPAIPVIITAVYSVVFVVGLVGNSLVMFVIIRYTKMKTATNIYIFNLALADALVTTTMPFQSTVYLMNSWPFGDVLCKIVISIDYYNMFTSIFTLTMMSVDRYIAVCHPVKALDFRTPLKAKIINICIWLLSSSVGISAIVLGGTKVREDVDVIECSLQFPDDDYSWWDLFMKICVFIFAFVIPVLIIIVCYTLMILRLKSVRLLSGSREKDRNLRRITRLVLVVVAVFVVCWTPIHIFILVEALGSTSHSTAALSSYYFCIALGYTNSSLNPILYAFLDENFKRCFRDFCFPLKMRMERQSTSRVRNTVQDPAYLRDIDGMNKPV

| SMILES | Selectivity ratio (Homo sapiens [1]) | Selectivity ratio (Homo sapiens [2]) | inhibition [5] | Ki (Mu-type opioid receptor [7]) | Ki [8] | further results |
| --- | --- | --- | --- | --- | --- | --- |
| Nc1ccc2c(c1)[C@@]13CCCC[C@H]1[C@@H](C2)N(CC1CC1)CC3 | 7 | 830 | – | – | – | – |
| Oc1cccc(CNc2ccc3c(c2)C[C@@H]2[C@@H]4CCCC[C@]34CCN2CC2CC2)c1 | 150 | > 10000 | 46% | 150 nM | 0.99 nM | Activity [3]: inactive; Emax [4]: 160%; EC50 [6]: 27 nM |
| CN1CC[C@]23CCCC[C@H]2[C@H]1Cc1ccc(N)cc13 | – | – | – | 7.9 nM | 110 nM | Selectivity ratio (Homo sapiens [9]): 14; Selectivity ratio (Homo sapiens [10]): 190; Ki [11]: 1500 nM |
| Oc1ccccc1CNc1ccc2c(c1)[C@@]13CCCC[C@H]1[C@@H](C2)N(CC1CC1)CC3 | 10 | 150 | – | 1.9 nM | 0.26 nM | Activity [3]: inactive; Emax (Mu-type opioid receptor [12]): 44%; Emax [4]: 110%; IC50 (Mu-type opioid receptor [13]; read-out: IC50): 160 nM; EC50 [6]: 2.3 nM; Ki [14]: 30 nM; Imax (Mu-type opioid receptor [15]): 47%; EC50 (Mu-type opioid receptor [16]): 8.8 nM |
| COc1ccc(CNc2ccc3c4c2O[C@H]2[C@@H](O)C=C[C@H]5[C@@H](C3)N(C)CC[C@@]452)cc1 | – | – | 12% | 60 nM | – | Selectivity ratio (Homo sapiens [9]): > 160; inhibition [17]: 54%; Selectivity ratio (Homo sapiens [10]): > 160 |
| Nc1ccc2c(c1)[C@@]13CCCC[C@H]1[C@@H](C2)N(CC1CCC1)CC3 | 2 | 100 | – | – | – | – |
| CN1CC[C@]23c4c5ccc(NCc6cccc(O)c6)c4O[C@H]2[C@@H](O)C=C[C@H]3[C@H]1C5 | – | – | 31% | 7 nM | 910 nM | IC50 (Mu-type opioid receptor [13]; cho): Not Active; EC50 (Mu-type opioid receptor [16]): 550 nM |

From ChEMBL document CHEMBL2046406 (J Med Chem, 2012)
